Measured values reported in ChEMBL document CHEMBL4765352, “Discovery of AdipoRon analogues as novel AMPK activators without inhibiting mitochondrial complex I” (Eur J Med Chem, 2020).
The source made the active and inactive calls. No cut-off for these calls is given here.

Key:
[1] = tested on: C2C12; assay: Activation of AMPK in mouse C2C12 cells assessed as increase in AMPK phosphorylation at Thr172 residue at 10 uM measured after 2 hrs by Western blot analysis; assay type: cell-based; details: filed as activator
Summary of the method: (§1)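 C2C12 myoblasts differentiated in DMEM with 2% horse serum for 5-7 days until myotubes formed. Treated for 2 h, either at 10 μM or across a concentration range, or at 10 μM over a time course. RIPA lysates (~30 µg protein) blotted for p-AMPK/AMPK and p-ACC/ACC, detected by ECL. The p-AMPK/AMPK ratio is expressed as fold of the DMSO vehicle.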

[2] = tested on: C2C12; assay: Activation of AMPK in mouse C2C12 cells assessed as increase in ACC phosphorylation measured after 2 hrs by Western blotting analysis; assay type: cell-based; details: filed as activator, dose 0.1-20 µM; summary of the method: as §1
[3] = species: Homo sapiens; assay: Activation of AMPK alpha1/beta1/gamma1 (unknown origin)
[4] = Inhibition of bovine heart mitochondrial complex 1 at 5 to 20 uM measured every minute for 2 hrs by microplate reader based assay; assay type: tissue-based, Bos taurus; details: cattle, dose 5-20 µM
Summary of the method: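 Bovine heart mitochondria in detergent were captured on a complex I antibody-coated plate for 2 h at room temperature. Phospholipids were added, then complex I solution with compound, rotenone control or DMSO. NADH oxidation was followed as the fall in A340, read every minute for at least 2 h at 30 °C.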

[5] = Inhibition of mitochondrial complex 1 in human HepG2 cells assessed as increase in ADP/ATP ratio at 10 uM; assay type: cell-based; details: hepg2, 10 µM
Summary of the method: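 HepG2 cells treated with 10 μM or 0.5 μM compound, or DMSO. Cellular ADP:ATP and AMP:ATP ratios were measured. Three replicates, given as mean ± SD and compared by Student's t test.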

[6] = tested on: A549; assay: Cytotoxicity against human A549 cells assessed as reduction in cell viability at 5 to 20 uM incubated for 72 hrs by MTT assay; assay type: cell-based; details: a549, 72 h, dose 5-20 µM
Summary of the method: (§2)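 MTT viability assay in C2C12, HepG2 and A549 cells. Exposure was 24 h or 72 h for C2C12 and 72 h for HepG2 and A549. Three replicates per group, compared with the 0 μM group by Student's t test.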

[7] = tested on: HepG2; assay: Cytotoxicity against human HepG2 cells assessed as reduction in cell viability at 10 to 20 uM incubated for 72 hrs by MTT assay; assay type: cell-based; details: hepg2, 72 h, dose 10-20 µM; summary of the method: as §2
[8] = Metabolic stability in human liver microsomes assessed as compound remaining preincubated for 5 mins followed by NADPH addition and measured up to 45 mins by LC/MS analysis; assay type: ADME, Microsome; details: time 50 min, read-out: Stabilty
Summary of the method: (§3)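 Compound was preincubated with mouse (ICR/CD-1) or human liver microsomes in potassium phosphate buffer at 37 °C for 5 min, then NADPH was added to start the reaction. Samples were quenched with acetonitrile containing tolbutamide internal standard at 0, 5, 15, 30 and 45 min. Parent compound measured by LC/MS; ketanserin served as control.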

[9] = Metabolic stability in human liver microsomes assessed as half life preincubated for 5 mins followed by NADPH addition and measured up to 45 mins by LC/MS analysis; assay type: ADME, Microsome; details: time 50 min; summary of the method: as §3
[10] = Metabolic stability in human liver microsomes assessed as intrinsic clearance preincubated for 5 mins followed by NADPH addition and measured up to 45 mins by LC/MS analysis; assay type: ADME, Microsome; details: time 50 min, read-out: CLH
Summary of the method: (§4)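 Compound and liver microsomes in preheated potassium phosphate buffer, held at 37 °C for 5 min. Reaction started with NADPH and stopped at 0, 5, 15, 30 and 45 min with acetonitrile containing tolbutamide internal standard. Samples centrifuged at 6000 rpm for 15 min, supernatant analysed by LC/MS. Ketanserin run as assay control. Performed by a contract lab.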

[11] = Metabolic stability in ICR/CD-1 mouse liver microsomes assessed as half life preincubated for 5 mins followed by NADPH addition and measured up to 45 mins by LC/MS analysis; assay type: ADME, Microsome; details: time 50 min; summary of the method: as §3
[12] = Metabolic stability in ICR/CD-1 mouse liver microsomes assessed as intrinsic clearance preincubated for 5 mins followed by NADPH addition and measured up to 45 mins by LC/MS analysis; assay type: ADME, Microsome; details: time 50 min, read-out: CLH; summary of the method: as §4
[13] = tested on: Mus musculus; assay: Antihyperglycemic activity in db/db mouse assessed as reduction in fasting blood glucose level at 100 mg/kg, ig administered once daily for 2 to 6 weeks; assay type: functional, organism-based; details: time 2-6 weeks
Summary of the method: (§5)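 db/db mice, 5 weeks old, grouped by matching baseline blood glucose and body weight. Dosed intragastrically once daily at 100 mg/kg in 0.5% methylcellulose; vehicle-treated db/db and db/m mice served as controls. Body weight and fasting blood glucose measured weekly. Serum ALT and AST measured after 10 weeks. Data given as mean ± SEM.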

[14] = tested on: Mus musculus; assay: Antihyperglycemic activity in db/db mouse assessed as improved insulin resistant at 100 mg/kg, ig administered once daily for 9 weeks by ITT; assay type: functional, organism-based
Summary of the method: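 db/db mice dosed from 5 weeks of age with 100 mg/kg/day in 0.5% methylcellulose vehicle, for 9 weeks. After a 6 h fast, insulin was injected i.p. at 1.5 mU/g body weight and tail-vein blood glucose followed. Data given as mean ± SEM and compared by two-way ANOVA.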

[15] = Toxicity in db/db mouse assessed as effect on body weight at 100 mg/kg, ig administered for 10 weeks; assay type: organism-based; details: in vivo, po, 1680 h; summary of the method: as §5
[16] = Toxicity in db/db mouse assessed as effect on serum ALT level at 100 mg/kg, ig administered for 10 weeks; assay type: organism-based; details: in vivo, po, 1680 h; summary of the method: as §5
[17] = Toxicity in db/db mouse assessed as effect on serum AST level at 100 mg/kg, ig administered for 10 weeks; assay type: organism-based; details: in vivo, po, 1680 h; summary of the method: as §5
[18] = species: Mus musculus; assay: Improvement in lipid homeostasis in db/db mouse assessed as effect on serum triglyceride level; assay type: functional, organism-based
[19] = species: Mus musculus; assay: Improvement in lipid homeostasis in db/db mouse assessed as effect on serum total cholesterol level; assay type: functional, organism-based
[20] = Induction of cardiac hypertrophy in normal lean C57BL/6 mouse at 100 mg/kg, ig administered for 4 weeks; assay type: organism-based; details: in vivo, po, 672 h
Summary of the method: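 Male C57BL/6 mice, 9 weeks old, dosed intragastrically daily for 4 weeks. After saline perfusion, organ weights and tibia length were recorded. Heart pieces were fixed in 4% paraformaldehyde, embedded in paraffin and stained with periodic acid-Schiff to show glycogen.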

[21] = Toxicity in C57BL/6 mouse assessed as change in heart weight/tibia length ratio at 50 to 200 mg/kg, ig administered for 4 weeks; assay type: organism-based; details: in vivo, po, 672 h, dose 50-200 mg/kg
Summary of the method: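 Male C57BL/6 mice (6 per group) given 50, 100 or 200 mg/kg intragastrically daily for 4 weeks. Saline-perfused hearts were weighed and examined for gross morphology, with representative hearts chosen by similar body weight. Heart weight was expressed relative to body weight and to tibia length.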

[22] = Induction of cardiac hypertrophy in db/db mouse at 100 mg/kg, ig administered for 10 weeks; assay type: organism-based; details: in vivo, po, 1680 h
[23] = tested on: H9c2; assay: Activation of AMPK in rat H9C2 cells assessed as increase in phosphorylation of AMPK at 1 to 20 uM incubated for 1 to 24 hrs by Western blot analysis; assay type: cell-based; details: dose 1-20 µM, time 1-24 hrs
Summary of the method: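 Rat cardiac H9C2 cells treated with a concentration range for 2 h or 4 h, or with 10 μM over a time course. Lysates blotted for phosphorylated and total AMPK and ACC, detected by ECL.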

Activity [3]: inactive | remaining at 0.75 h [8]: 74% | half-life [9]: 1.62 h | CLint scaled [10]: 18 mL/min/kg | half-life [11]: 0.6 h | CLint scaled [12]: 152 mL/min/kg
SMILES: CC(C)(Oc1ccc(Cl)cc1)C(=O)Nc1ccc(OCc2ccc(C#N)cc2)cc1
Activity [1]: Active | Activity [2]: Dose-dependent effect | inhibition (INH) [4]: Not Active | inhibition (INH) [5]: Not Active | Activity [6]: Non-Toxic | Activity [7]: Toxic | Activity [13]: Active | Activity [14]: Active | Activity [15]: Non-Toxic | Activity [16]: Non-Toxic | Activity [17]: Non-Toxic | Activity [18]: inactive | Activity [19]: inactive | Activity [20]: Non-Toxic | Activity [21]: Non-Toxic | Activity [22]: Non-Toxic | Activity [23]: inactive
